Measured values published in ChEMBL document CHEMBL2176974, “A bactericidal guanidinomethyl biaryl that alters the dynamics of bacterial FtsZ polymerization” (J Med Chem, 2012).
The source made the active and inactive calls. The calls are words filed in the database; no cut-off is given here.

How the values were obtained:
Escherichia coli [1] = assay: Antimicrobial activity against Escherichia coli W4573 incubated for 24 hrs by broth microdilution method; assay type: functional; conditions: W4573, 24 h
Outline: (§1)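 CLSI broth microdilution. Log-phase bacteria at 10⁵ CFU/mL were exposed to 2-fold serial dilutions (64 to 0.016 μg/mL) in cation-adjusted Mueller-Hinton broth, 5% defibrinated sheep blood added for Streptococcus. Incubated aerobically 24 h at 37 °C. Growth read as OD600; MIC taken as the lowest concentration giving 90% growth inhibition.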

Escherichia coli [2] = assay: Antimicrobial activity against ESBL producing Escherichia coli ATCC BAA-201 expressing TEM3 lactamase incubated for 24 hrs by broth microdilution method; assay type: functional; conditions: ATCC BAA-201, 24 h; outline: as §1
[3] = target: T1, Cell division protein FtsZ (Escherichia coli K-12) (UniProt P0A9A6); assay: Stimulation of Escherichia coli FtsZ self-polymerization at 40 ug/mL by microtiter plate-based light scattering assay
T1 sequence (whole entry): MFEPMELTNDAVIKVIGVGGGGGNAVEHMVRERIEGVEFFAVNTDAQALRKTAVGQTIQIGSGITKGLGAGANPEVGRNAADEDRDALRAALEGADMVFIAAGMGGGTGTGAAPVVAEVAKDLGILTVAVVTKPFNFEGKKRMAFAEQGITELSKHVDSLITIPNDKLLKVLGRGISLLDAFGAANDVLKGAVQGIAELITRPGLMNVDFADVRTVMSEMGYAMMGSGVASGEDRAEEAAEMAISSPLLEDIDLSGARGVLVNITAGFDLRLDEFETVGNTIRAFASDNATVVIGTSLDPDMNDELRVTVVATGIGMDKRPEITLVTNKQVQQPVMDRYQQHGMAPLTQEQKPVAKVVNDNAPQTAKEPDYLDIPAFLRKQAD

Escherichia coli [4] = assay: Antimicrobial activity against Escherichia coli N43 expressing AcrAB efflux pump mutant incubated for 24 hrs by broth microdilution method; assay type: functional; conditions: N43, 24 h
Enterococcus faecalis [5] = assay: microbe, parasite or virus in culture; assay type: functional; conditions: ATCC 51575, 24 h
Enterococcus faecalis [6] = assay: microbe, parasite or virus in culture; assay type: functional; conditions: ATCC 19433, 24 h
Staphylococcus aureus [7] = assay: Antimicrobial activity against methicillin-resistant Staphylococcus aureus Mu3 incubated for 24 hrs by broth microdilution method; assay type: functional; conditions: Mu3, 24 h
Staphylococcus aureus [8] = assay: microbe, parasite or virus in culture; assay type: functional; conditions: ATCC 33591, 24 h
Staphylococcus aureus [9] = assay: microbe, parasite or virus in culture; assay type: functional; conditions: ATCC 49951, 24 h
Staphylococcus aureus [10] = assay: microbe, parasite or virus in culture; assay type: functional; conditions: 8325-4, 24 h
[11] = target: T2, Cell division protein FtsZ (Staphylococcus aureus) (UniProt P0A031); assay: Stimulation of Staphylococcus aureus FtsZ self-polymerization at 40 ug/mL by microtiter plate-based light scattering assay
T2 sequence (whole entry): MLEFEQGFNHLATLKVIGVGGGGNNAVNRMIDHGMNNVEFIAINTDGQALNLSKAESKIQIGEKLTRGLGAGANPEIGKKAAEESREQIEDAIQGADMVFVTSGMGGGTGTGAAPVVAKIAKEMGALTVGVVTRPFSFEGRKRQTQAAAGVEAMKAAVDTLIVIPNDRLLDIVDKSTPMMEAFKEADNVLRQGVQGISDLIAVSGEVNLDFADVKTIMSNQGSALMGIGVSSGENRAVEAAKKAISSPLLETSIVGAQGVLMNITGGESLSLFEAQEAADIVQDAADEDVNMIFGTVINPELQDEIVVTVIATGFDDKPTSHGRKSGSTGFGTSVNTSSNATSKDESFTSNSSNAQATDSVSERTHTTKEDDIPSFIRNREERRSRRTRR

Escherichia coli [12] = assay: Potency index, ratio of MBC to MIC for Escherichia coli W4573; assay type: functional
Outline: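 MBC/MIC ratio. MIC: CLSI broth microdilution, 10⁵ CFU/mL in CAMH broth, 24 h at 37 °C, OD600, 90% inhibition. MBC: well aliquots plated on tryptic soy agar, counted after 24 h, 3-log CFU reduction. Ratio 1–2 read as bactericidal, ≥8 as bacteriostatic.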

Escherichia coli [13] = assay: Antimicrobial activity against Escherichia coli W4573 incubated for 24 hrs in broth followed by colony transfer to tryptic soy agar for further 24 hrs incubation; assay type: functional; conditions: W4573, 24 h
Outline: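 MBC: broth microdilution as for MIC (10⁵ CFU/mL, CAMH broth, 24 h, 37 °C). Aliquots from wells were then plated on tryptic soy agar and colonies counted after 24 h. MBC taken as the lowest concentration giving a 3-log CFU reduction.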

Staphylococcus aureus [14] = assay: Antimicrobial effect against 3x10^9 CFU/ml methicillin-sensitive Staphylococcus aureus 8325-4 at 4 to 32 times MIC assessed as incidence of colonies growth measured after 24 incubation by large inoculation approach based drug resistance detection method; assay type: functional, organism-based
Outline: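 Inoculum count checked on nonselective plates. Incubated at 37 °C and examined after 24 h and daily thereafter. Mutation frequency = colonies on selective plates / total bacteria plated.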

[15] = target: Tubulin beta chain (Sus scrofa) (UniProt P02554); assay: Stimulation of MAP-rich pig beta-tubulin polymerization at 25 ug/mL by microtiter plate-based light scattering assay
Outline: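 MAP-rich porcine tubulin (70% β-tubulin, 30% MAPs) at 2 mg/mL with 1 mM GTP. Buffer was 80 mM PIPES·NaOH pH 7.0, 2 mM MgCl₂, 1 mM EGTA. Light scattering was followed as A340 continuously at 37 °C for 60 min, against a DMSO vehicle.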

Enterococcus faecalis [16] = assay: Binding affinity to Enterococcus faecalis FtsZ by fluorescence anisotropy BoGTPgammaS competition assay
Outline: (§2)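 Competition with fluorescent BoGTPγS. BoGTPγS (1 μM final) was mixed with 5 μM FtsZ and compound or unlabeled GTP at 0–40 μM. Buffer was 50 mM Tris·HCl pH 7.4, 50 mM KCl, 2 mM magnesium acetate. After 5 min at 25 °C, anisotropy was read at excitation 488 nm and emission 510 nm, in triplicate and averaged.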

[17] = target: T1, Cell division protein FtsZ (Escherichia coli K-12); assay: Binding affinity to Escherichia coli FtsZ by fluorescence anisotropy BoGTPgammaS competition assay; outline: as §2
[18] = target: T2, Cell division protein FtsZ (Staphylococcus aureus); assay: Binding affinity to Staphylococcus aureus FtsZ expressed in Escherichia coli BL21 (DE3) by fluorescence anisotropy BoGTPgammaS competition assay; outline: as §2

Chain of Tubulin beta chain (Sus scrofa) (P02554 whole entry): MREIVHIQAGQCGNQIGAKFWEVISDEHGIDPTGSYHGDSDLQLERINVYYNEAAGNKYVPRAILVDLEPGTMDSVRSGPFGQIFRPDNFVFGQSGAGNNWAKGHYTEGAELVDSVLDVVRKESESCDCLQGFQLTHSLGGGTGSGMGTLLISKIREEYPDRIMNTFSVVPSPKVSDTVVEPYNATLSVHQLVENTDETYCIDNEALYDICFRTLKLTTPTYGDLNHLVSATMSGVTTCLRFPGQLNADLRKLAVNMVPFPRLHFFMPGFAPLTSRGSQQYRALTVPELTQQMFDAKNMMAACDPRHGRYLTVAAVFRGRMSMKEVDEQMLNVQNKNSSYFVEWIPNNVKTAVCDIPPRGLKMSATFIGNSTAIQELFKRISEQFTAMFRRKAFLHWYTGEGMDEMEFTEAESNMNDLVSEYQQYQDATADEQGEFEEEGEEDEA

For `CC1(C)S[C@@H]2[C@H](NC(=O)[C@H](N)c3ccccc3)C(=O)N2[C@H]1C(=O)[O-].[Na+]` [AMPICILLIN SODIUM], the MIC (Escherichia coli [1]) was 4 µg/mL, the MIC (Escherichia coli [2]) was over 64 µg/mL and the Activity [3] was “inactive”.

With `NCC[C@H](O)C(=O)N[C@@H]1C[C@H](N)[C@@H](O[C@H]2O[C@H](CN)[C@@H](O)[C@H](O)[C@H]2O)[C@H](O)[C@H]1O[C@H]1O[C@H](CO)[C@@H](O)[C@H](N)[C@H]1O.O=S(=O)(O)O` the MIC (Escherichia coli [4]) was 1 µg/mL, the MIC (Escherichia coli [1]) was 2 µg/mL and the MIC (Escherichia coli [2]) was over 64 µg/mL.

`Cc1onc(-c2ccccc2Cl)c1C(=O)N[C@@H]1C(=O)N2[C@@H]1SC(C)(C)[C@@H]2C(=O)[O-].[Na+]` [OXACILLIN SODIUM SALT] gave an MIC (Enterococcus faecalis [5]) of 64 µg/mL, an MIC (Enterococcus faecalis [6]) of 8 µg/mL and an MIC (Staphylococcus aureus [7]) of over 64 µg/mL. The MIC (Staphylococcus aureus [8]) was over 64 µg/mL, the MIC (Staphylococcus aureus [9]) was 0.25 µg/mL and the MIC (Staphylococcus aureus [10]) was 0.063 µg/mL. For the same molecule, the Activity [11] was “inactive”.

In the case of `NC[C@@H]1O[C@H](O[C@H]2[C@@H](O)[C@H](O[C@@H]3[C@@H](O)[C@H](N)C[C@H](N)[C@H]3O[C@H]3O[C@H](CN)[C@@H](O)[C@H](O)[C@H]3N)O[C@@H]2CO)[C@H](N)[C@@H](O)[C@@H]1O.O.O=S(=O)(O)O` [NEOMYCIN TRISULFATE HYDRATE], the Ratio (Escherichia coli [12]) is reported as 2, the MBC (Escherichia coli [13]) is reported as 2 µg/mL and the MIC (Escherichia coli [1]) is reported as 1 µg/mL.

In the case of `CO[C@H]1/C=C/O[C@@]2(C)Oc3c(C)c(O)c4c(O)c(c(/C=N/N5CCN(C)CC5)c(O)c4c3C2=O)NC(=O)/C(C)=C\C=C\[C@H](C)[C@H](O)[C@@H](C)[C@@H](O)[C@@H](C)[C@H](OC(C)=O)[C@@H]1C`, the Activity (Staphylococcus aureus [14]) is reported as “inactive”.

For `CC(=O)O[C@H]1C(=O)[C@@]2(C)[C@H]([C@H](OC(=O)c3ccccc3)[C@]3(O)C[C@H](OC(=O)[C@H](O)[C@@H](NC(=O)c4ccccc4)c4ccccc4)C(C)=C1C3(C)C)[C@]1(OC(C)=O)CO[C@@H]1C[C@@H]2O`, the Activity [15] was “Active”.

In the case of `Nc1nc(=O)c2ncn([C@@H]3O[C@H](COP(=O)(O)OP(=O)(O)OP(=O)(O)O)[C@@H](O)C3O)c2[nH]1` (single isomer, unassigned), the Activity (Enterococcus faecalis [16]) is reported as “Dose-dependent effect”, the Activity [17] is reported as “Dose-dependent effect” and the Activity [18] is reported as “Dose-dependent effect”.
